Where “and” joins values, the source holds several entries; their conditions need not be identical. Equal values may be shown once.
Test system: U2OS
Assay: Multiplex assay against U2OS
Format: toxicity, cell-based
Conditions: human
Procedure, shortened: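 Hoechst33342, BioTracker Green Microtubule Cytoskeleton Dye, MitoTracker Red and Annexin V Alexa Fluor 680 were added to live cells at seeding, and imaging on a CQ1 microscope at 37°C and 5% CO2 followed compound addition. Gating by CellPathfinder machine learning separated cells into Hoechst high-intensity objects or normal cells, then normal cells into healthy, pyknosed or fragmented nuclei, then pyknosed cells into mitotic or apoptotic. Per cents of healthy-nucleus cells are reported for the tubulin, mitochondrial-mass and membrane-permeability phenotypes.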

[1] = 12 h, 1 µM, compound concentration 1 uM
[2] = 12 h, 10 µM, compound concentration 10 uM
[3] = 24 h, 1 µM, compound concentration 1 uM
[4] = 24 h, 10 µM, compound concentration 10 uM
[5] = 48 h, 1 µM, compound concentration 1 uM
[6] = 48 h, 10 µM, compound concentration 10 uM

SMILES: CCn1c(-c2nc3cc(C(=O)N4CCCC(N)C4)ccc3n2C)cc2ccccc21.Cl (configuration not stated)
- Population Healthy Nuclei (%) [1]: 67% and 77% and 89.25% and 83.07%
- Population Hoechst High Intensity Objects (%) [1]: 0% and 5%
- Population Membrane Permeable-Phenotype (%) [1]: 4% [middle of 4 runs]
- Population Normal (%) [1]: 99% and 94% and 100%
- Population Tubulin-Different-Phenotype (%) [1]: 2.36% [middle of 4 runs]
- Population Apoptotic (%) [2]: 48% [middle of 4 runs]
- Population Healthy Nuclei (%) [2]: 56% and 60% and 74.57% and 67.27%
- Population Hoechst High Intensity Objects (%) [2]: 2% and 1% and 0%
- Population Mitotic Cells (%) [2]: 51% and 45% and 65.85% and 73.91%
- Population Normal (%) [2]: 97% and 98% and 100%
- Population Pyknosed Nuclei (%) [2]: 19% and 18% and 23.43% and 27.88%
- Population Tubulin-Different-Phenotype (%) [2]: 27% and 48% and 33.72% and 25.23%
- Total Cell Count [2]: 277 [middle of 4 runs]
- Population Apoptotic (%) [3]: 66% [middle of 4 runs]
- Population Healthy Nuclei (%) [3]: 68% and 92.18% and 84.19%
- Population Hoechst High Intensity Objects (%) [3]: 1% and 3% and 0.17% and 0%
- Population Normal (%) [3]: 98% and 96% and 99.83% and 100%
- Population Pyknosed Nuclei (%) [3]: 9% and 5% and 6.49% and 13.68%
- Population Apoptotic (%) [4]: 62% and 73% and 40% and 53.33%
- Population Healthy Nuclei (%) [4]: 54% and 64% and 74.61% and 71.91%
- Population Hoechst High Intensity Objects (%) [4]: 2% and 3% and 0%
- Population Mitotic Cells (%) [4]: 46.67% [middle of 4 runs]
- Population Normal (%) [4]: 97% and 96% and 100%
- Population Pyknosed Nuclei (%) [4]: 17% and 16% and 21.16% and 25.28%
- Population Tubulin-Different-Phenotype (%) [4]: 15.62% [middle of 4 runs]
- Population Apoptotic (%) [5]: 75% and 70% and 44% and 47.83%
- Population Healthy Nuclei (%) [5]: 76% and 70% and 90.93% and 86.01%
- Population Hoechst High Intensity Objects (%) [5]: 2% and 4% and 0%
- Population Membrane Permeable-Phenotype (%) [5]: 8% and 10% and 1.19% and 2.66%
- Population Mitochondria Different-Phenotype (%) [5]: 3% and 9% and 0.33% and 7.4%
- Population Mitotic Cells (%) [5]: 52.17% [middle of 4 runs]
- Population Normal (%) [5]: 97% and 95% and 100%
- Population Pyknosed Nuclei (%) [5]: 6% and 7% and 7.4% and 11.7%
- Population Tubulin-Different-Phenotype (%) [5]: 5% and 8% and 1.41% and 1.78%
- Population Apoptotic (%) [6]: 78% and 77% and 57.94% and 60%
- Population Healthy Nuclei (%) [6]: 53% and 64% and 76.68% and 73.28%
- Population Hoechst High Intensity Objects (%) [6]: 5% and 6% and 0% and 0.4%
- Population Mitotic Cells (%) [6]: 40% [middle of 4 runs]
- Population Normal (%) [6]: 94% and 93% and 100% and 99.6%
- Population Pyknosed Nuclei (%) [6]: 19% and 16% and 18.03% and 22.27%
- Population Tubulin-Different-Phenotype (%) [6]: 14.92% [middle of 4 runs]

SMILES: CC/C(=C(\c1ccc(O)cc1)c1ccc(OCCN(C)C)cc1)c1ccccc1 [AFIMOXIFENE]
- Population Fragmented Nuclei (%) [1]: 0.84% and 5.44%
- Population Healthy Nuclei (%) [1]: 90.45% and 83.67%
- Population Hoechst High Intensity Objects (%) [1]: 0%
- Population Membrane Permeable-Phenotype (%) [1]: 4.07%
- Population Mitochondria Different-Phenotype (%) [1]: 0.62% and 4.88%
- Population Mitotic Cells (%) [1]: 51.61% and 87.5%
- Population Normal (%) [1]: 100%
- Population Pyknosed Nuclei (%) [1]: 8.71% and 10.88%
- Population Tubulin-Different-Phenotype (%) [1]: 2.48% and 1.63%
- Total Cell Count [1]: 356 and 147
- Population Apoptotic (%) [2]: 35.09% and 27.27%
- Population Fragmented Nuclei (%) [2]: 2.04% and 0.59%
- Population Healthy Nuclei (%) [2]: 78.57% and 73.37%
- Population Hoechst High Intensity Objects (%) [2]: 0%
- Population Membrane Permeable-Phenotype (%) [2]: 0.43% and 5.65%
- Population Mitotic Cells (%) [2]: 64.91% and 72.73%
- Population Normal (%) [2]: 100%
- Population Pyknosed Nuclei (%) [2]: 19.39% and 26.04%
- Population Tubulin-Different-Phenotype (%) [2]: 5.63% and 4.84%
- Total Cell Count [2]: 294 and 169
- Population Apoptotic (%) [3]: 53.06% and 20%
- Population Fragmented Nuclei (%) [3]: 1.85% and 5.11%
- Population Healthy Nuclei (%) [3]: 88.09% and 83.52%
- Population Hoechst High Intensity Objects (%) [3]: 0%
- Population Membrane Permeable-Phenotype (%) [3]: 0.93% and 2.04%
- Population Mitochondria Different-Phenotype (%) [3]: 0.7% and 6.12%
- Population Mitotic Cells (%) [3]: 46.94% and 80%
- Population Normal (%) [3]: 100%
- Population Pyknosed Nuclei (%) [3]: 10.06% and 11.36%
- Population Tubulin-Different-Phenotype (%) [3]: 2.04%
- Total Cell Count [3]: 487 and 176
- Population Apoptotic (%) [4]: 33.75% and 23.46%
- Population Fragmented Nuclei (%) [4]: 2.3%
- Population Healthy Nuclei (%) [4]: 77.24% and 56.72%
- Population Hoechst High Intensity Objects (%) [4]: 0%
- Population Membrane Permeable-Phenotype (%) [4]: 0.99% and 3.51%
- Population Mitotic Cells (%) [4]: 66.25% and 76.54%
- Population Normal (%) [4]: 100%
- Population Pyknosed Nuclei (%) [4]: 20.46% and 40.3%
- Population Tubulin-Different-Phenotype (%) [4]: 7.95% and 3.51%
- Total Cell Count [4]: 391 and 201
- Population Apoptotic (%) [5]: 41.05% and 54.05%
- Population Fragmented Nuclei (%) [5]: 1.6% and 5.32%
- Population Healthy Nuclei (%) [5]: 87.51% and 81.56%
- Population Hoechst High Intensity Objects (%) [5]: 0%
- Population Membrane Permeable-Phenotype (%) [5]: 1.18% and 2.61%
- Population Mitochondria Different-Phenotype (%) [5]: 0.26% and 4.78%
- Population Mitotic Cells (%) [5]: 58.95% and 45.95%
- Population Normal (%) [5]: 100%
- Population Pyknosed Nuclei (%) [5]: 10.88% and 13.12%
- Population Tubulin-Different-Phenotype (%) [5]: 0.79% and 1.74%
- Population Apoptotic (%) [6]: 43.75% and 40.78%
- Population Fragmented Nuclei (%) [6]: 4.78% and 5.95%
- Population Healthy Nuclei (%) [6]: 74.84% and 55.76%
- Population Hoechst High Intensity Objects (%) [6]: 0%
- Population Membrane Permeable-Phenotype (%) [6]: 2%
- Population Mitotic Cells (%) [6]: 56.25% and 59.22%
- Population Normal (%) [6]: 100%
- Population Pyknosed Nuclei (%) [6]: 20.38% and 38.29%
- Population Tubulin-Different-Phenotype (%) [6]: 7.66% and 8.67%
- Total Cell Count [6]: 628 and 269

— ChEMBL document CHEMBL5724801, “EUbOPEN Chemogenomics Library - Multiplex” (2024)
